Compound activity: PubChem BioAssay, Sanford-Burnham Center for Chemical Genomics
FLuc stim CS = FLuc activators, initial screening, artefact control for FLuc-dependent activation tests, biochemical, ATPlite luminescence; Luciferin 4-monooxygenase (Photinus pyralis), P08659; ATPlite luciferase biochemical, 10 min; 0 = ATP-free wells, 1 = DMSO control; activation factor at 10 µM; 200,000 tested, under 10 active;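 active means luciferase activation factor, scaled between plate controls, of at least 2 with compound at 10 µM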
Target sequence (P08659 whole entry, looked up): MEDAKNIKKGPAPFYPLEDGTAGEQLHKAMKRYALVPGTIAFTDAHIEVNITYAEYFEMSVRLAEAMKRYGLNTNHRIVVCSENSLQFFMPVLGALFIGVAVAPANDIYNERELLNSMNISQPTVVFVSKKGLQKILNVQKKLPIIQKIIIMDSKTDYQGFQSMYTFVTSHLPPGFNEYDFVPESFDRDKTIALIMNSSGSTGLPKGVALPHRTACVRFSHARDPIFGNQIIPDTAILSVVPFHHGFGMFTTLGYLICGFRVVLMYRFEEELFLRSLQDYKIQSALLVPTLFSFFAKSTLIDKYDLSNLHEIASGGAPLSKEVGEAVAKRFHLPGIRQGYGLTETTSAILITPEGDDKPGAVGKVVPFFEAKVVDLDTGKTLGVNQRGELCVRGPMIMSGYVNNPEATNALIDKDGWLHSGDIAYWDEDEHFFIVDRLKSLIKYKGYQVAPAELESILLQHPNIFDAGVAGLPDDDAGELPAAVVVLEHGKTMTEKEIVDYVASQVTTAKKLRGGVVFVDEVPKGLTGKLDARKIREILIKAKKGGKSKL
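Assay system: Luciferase/luciferin reagent mix; Medium: PBS as buffer for the ATP substrate; Dosing: test compounds dosed from 2 mM stocks in 100% DMSO; Times: 10 min, room temperature; Signal: luminescence from luciferase reaction; Read-out: luciferase activation; Controls: No-ATP low control, compound-free enzyme-plus-ATP high control.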
PPC-1+TRAIL kill = compounds killing PPC-1 cancer cells with TRAIL present, primary screen, TRAIL potentiator project, ATPLite luminescence, uHTS; PPC-1 cells + TRAIL, ATPLite viability luminescence; cell killing (% activity), % at 4 µM or 5 µM; 0.41% of 220,000 active;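 active means cell killing above 50% in the first pass at 4 µM, then a duplicate retest at 5 µM averaging 50% or more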
TRAIL sens C8 = viability loss with TRAIL in NB7+C8 cells, primary screen, TRAIL sensitizer project, cell-based, ATPlite luminescence; AID 624354, 2012; 1% of 360,000 active; inhibition (viability loss, TRAIL sensitization), % at 10 µM;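 active means compounds causing at least 50% loss of cell viability in the single-dose screen, relative to plate controls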
FLuc inhib CS = firefly luciferase enzyme inhibitors, primary screen, artefact control for luciferase-based inhibitor screens, biochemical, luminescence, ATPLite. inhibition, % at 10 µM. 10 min. 1.5% of 200,000 active. Luciferin 4-monooxygenase (Photinus pyralis), P08659;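 active means inhibition above about 50% when tested at 10 µM, limit read from the data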
Large screens that a line does not name were inactive. Compounds with a hit are over-represented: about 1.5% of the library has one in this group of screens.

COc1ccccc1/C=C/C1(C(=O)NC2CCCC2)CC(=O)N1c1ccc(F)cc1 (configuration not stated)	TRAIL sens C8 92.4
S=C(c1ccc(-c2ccc(Br)cc2)o1)N1CCCCC1	FLuc inhib CS 59.2 (no result: PPC-1+TRAIL kill)
O=C(Nc1nc2ccccc2n1CCN1CCCCC1)C1CCCCC1	TRAIL sens C8 54.7
Cc1[nH]n(-c2ccccc2)c(=O)c1N=Nc1ccccc1O	TRAIL sens C8 56.8
Cc1cc(=O)c(C(=O)O)nn1-c1ccc(Cl)cc1	none (no result: FLuc stim CS, FLuc inhib CS)
CC1CCN(C(=O)COC(=O)c2n[nH]c3ccccc23)CC1	FLuc inhib CS 54.7
OC(c1ccco1)c1nc(-c2ccc(F)c(Cl)c2)cs1 (configuration not stated)	none (no result: FLuc stim CS, PPC-1+TRAIL kill, FLuc inhib CS)
Cc1ccccc1NC(=O)CSc1nnc(CNC(=O)c2ccc3c(c2)OCO3)n1C	none (no result: FLuc stim CS, PPC-1+TRAIL kill, FLuc inhib CS)
O=C(N/N=C/c1ccc[nH]1)c1ccc(O)cc1	none
COc1cc(NC(=O)c2ccccc2)ccc1NC(=O)c1cc2ccccc2o1	none (no result: FLuc stim CS, PPC-1+TRAIL kill, FLuc inhib CS)
CCOc1ccccc1C=C1SC(=S)N(CC)C1=O	TRAIL sens C8 73 (no result: FLuc stim CS, PPC-1+TRAIL kill, FLuc inhib CS)
Cc1ccc(CSc2nnc(-c3ccncc3)n2C)cc1	none
O=C(c1ccccc1)n1ccn(-c2ccccc2)c1=S	none
COc1cc(/C=N/c2oc(-c3ccccc3)cc2C#N)ccc1O	none
O=C1CN(C(=O)COc2ccc(Cl)c(Cl)c2)c2ccccc2N1	none (no result: FLuc stim CS, PPC-1+TRAIL kill, FLuc inhib CS)
COc1ccc(CC(=O)OCC(=O)c2c[nH]c3ccccc23)cc1	none (no result: FLuc stim CS, PPC-1+TRAIL kill, FLuc inhib CS)
COCCOc1cc(-n2cccc2)c(Cl)cc1Cl	none
CCC1CCCCN1C(=O)CSc1n[nH]c(N)n1 (configuration not stated)	none (no result: FLuc stim CS, PPC-1+TRAIL kill, FLuc inhib CS)
COc1ccc2c(=O)c(-c3ccc4c(c3)OCO4)coc2c1	TRAIL sens C8 57, FLuc inhib CS 66
O=C(CC(Nc1ccccc1Cl)C(=O)OCC(=O)c1cccs1)c1ccccc1 (configuration not stated)	none
Cc1ccnc(NC(=O)c2ccc(C(=O)c3ccccc3)cc2)c1	TRAIL sens C8 68.9 (no result: FLuc stim CS, PPC-1+TRAIL kill, FLuc inhib CS)
C=CCC(CC=C)(NC(=O)c1ccccc1C(=O)O)c1ccccc1	none
c1ccc(-c2ncc(-c3ccn[nH]3)s2)cc1	FLuc inhib CS 66
CCN(CC)S(=O)(=O)c1ccc(N2C(=O)CC2(/C=C/c2ccccc2)C(=O)NC2CCCC2)cc1 (configuration not stated)	none
CC(=O)Oc1ccc(/C=N\NC(=O)c2cc3c(ccc4ccccc43)o2)cc1	TRAIL sens C8 64 (no result: FLuc stim CS, PPC-1+TRAIL kill, FLuc inhib CS)
COC(=O)c1ccc(NC(=O)C(=O)c2cccn2C)cc1	TRAIL sens C8 61.7, FLuc inhib CS 83.5
Cc1ccc(S/C=C\C(=O)c2ccccc2)cc1	TRAIL sens C8 55.2, FLuc inhib CS 91.0
O=C(Nc1ccc(Cl)cn1)c1cc2ccccc2o1	FLuc inhib CS 63.5
COCCn1c(/C=C/c2ccccc2)nc2ccccc21	FLuc inhib CS 86
CCOC(=O)c1sc2nc(-c3ccccc3)ccc2c1N	PPC-1+TRAIL kill 58, TRAIL sens C8 77, FLuc inhib CS 82
Cc1cc(C2=NNC(=NC3CC3)SC2)c(C)n1-c1ccccc1	TRAIL sens C8 79.2, FLuc inhib CS 96.8
COc1ccc(C(=O)c2c[nH]c3ccccc23)cc1	TRAIL sens C8 48, FLuc inhib CS 64
Cc1cc(C(=O)Cn2nc(C(=O)O)c3ccccc3c2=O)c(C)n1-c1ccccc1	TRAIL sens C8 76, FLuc inhib CS 92
Cc1csc(NC(=O)c2cc3ccccc3o2)n1	TRAIL sens C8 65.0 (no result: FLuc stim CS, PPC-1+TRAIL kill, FLuc inhib CS)
Cc1cc(/C=C2/C(=O)NN(c3ccccc3)C2=O)c(C)n1-c1ccc(O)cc1	PPC-1+TRAIL kill 79, TRAIL sens C8 88, FLuc inhib CS 95
CC(COc1ccc(C(C)C)cc1)NC(=O)c1ccc(Br)o1 (configuration not stated)	none (no result: FLuc stim CS, PPC-1+TRAIL kill, FLuc inhib CS)
Cc1cccc(NS(=O)(=O)c2cc(C(=O)OCC(=O)Nc3cc(C)on3)ccc2C)c1	none
Cc1ccsc1/C=N\NC(=O)c1n[nH]c2c1CCC2	FLuc inhib CS 71
CC(=O)Oc1ccc2c(=O)c(Oc3ccccc3[N+](=O)[O-])coc2c1	none
Cc1ccc(NC(=O)N2CCc3ccccc3C2)cc1	none
Cc1ccc(Nc2c(-c3ccc(N4CCOCC4)cc3)nc3ncccn23)cc1	none
O=C(Cn1ncc(Cl)c(Cl)c1=O)c1ccc(Cl)cc1	TRAIL sens C8 95
COc1cc(CNCCNC(=O)c2nonc2N)ccc1OCc1ccc(Cl)nc1	none
O=C1C(=O)c2ccccc2C(O)=C1c1ccccc1F	none (no result: FLuc stim CS, FLuc inhib CS)
